From PubChem BioAssay
DTT redox prof = compounds producing H2O2 with reducing agent – biochemical, NIH compound library profiling, artefact control for MLSCN library redox annotation, primary screen; DTT-dependent redox cycling H2O2, phenol red/HRP absorbance; 100% = 100 µM peroxide control, 0% = buffer; activation, % at 10 µM; actives 0.03% (n = 200,000); AID 878;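 active = activation of at least 50% relative to the plate's high and low controls in the primary single-dose screen; inactive = activation below 50%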;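 also: compound incubated with DTT at 0.8 mM final as the reducing agent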
KCC2 mod = KCC2 (human) Cl- transport modulation; Q9H2X9; KCC2 cells, thallium flux FluoZin-2 fluorescence; B-score of Tl+ flux slope (higher = more flux/activation; lower = inhibition) at 10 µM; actives 2.2% (n = 190,000); AID 1456;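 active = thallium flux slope and its plate-corrected score both differing from the plate sample mean at a set confidence after two filtering rounds, in either direction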;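 also: slope of fluorescence scaled to starting intensity during 10 to 20 s after thallium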
Dynein transport = blocks dynein driven cargo transport along microtubules; z-score, hits read low; actives 0.47% (n = 220,000); 3617.4 mouse cells, GR-EGFP nuclear translocation imaging; test concentration mostly 20 µM; stimulated with dexamethasone, 1 µM; stronger effect = lower value;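 active = plate z-score of nuclear minus cytoplasmic receptor signal below a set negative limit, without overly bright fluorescence or cell loss, cut at about -3.5 in these data, passing the limit was not always enough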;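 also: z-score of nuclear minus cytoplasmic ring GR-EGFP intensity difference per well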
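Buffer or medium: tet-free medium with charcoal-stripped serum / Also added: dexamethasone agonist, 1.0 µM final, for 30 min / Timing: induction 48 h, compound 1 h, agonist 30 min / Measured by: high-content fluorescence imaging after fixation / Read-out: nuclear-to-cytoplasmic GR-EGFP distribution per well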
Autophagy HCS = autophagy modulation, high-content screen | MEF GFP-LC3 puncta imaging; test concentration mostly 10 µM | calls only at 10 µM (by protocol) | actives 0.98% (n = 190,000) | AID 463193;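 active = percentage of spot-positive cells more than 3 SD above its plate mean, without a fluorescence outlier flag or 80% toxicity; inconclusive = no clear call, values can overlap the other calls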;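 also: spot-positive cell cutoff set from DMSO-treated cells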
ROMK mod = modulators of human ROMK potassium channel | actives 2% (n = 130,000) | P48048 | Tet-inducible ROMK, thallium flux fluorescence; actives lie on both sides | AID 1918 | B-score at 10 µM;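 active = signal ratio slope over the read window, or its plate-corrected B-score, at least 3 SD from the plate mean, either direction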;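 also: B-score of the F/F0 ratio slope over 7 to 12 s after thallium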
Dynein confirm = dynein cargo transport inhibition, confirmation. shares compounds with Dynein transport. 3617.4 GR-EGFP nuclear translocation imaging, dexamethasone-induced. calls only at 20 µM. actives 69% (n = 1,000);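 active = inhibition of receptor movement into the nucleus at or above a set limit in both runs, with normal cell brightness and cell count; inconclusive = limit reached in only one run, brightness and count normal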;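 also: dexamethasone at 1 µM final in well for 30 min; nuclear minus cytoplasmic GR-EGFP mean intensity difference in channel 2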
An asterisk follows results filed as active. This is a sample that favours compounds with a hit; in the whole collection about 4.1% have one here.

How did COc1ccc(N2C(=O)CC(Sc3ncn[nH]3)C2=O)c(OC)c1 (stereo unspecified) do in these assays?
DTT redox prof: 1; KCC2 mod: -0.54; Dynein transport: -4*; Autophagy HCS: inactive; Dynein confirm: active

What do the screens show for `CCCNC(=O)Cn1c(=O)/c(=C\c2ccc(-c3ccc([N+](=O)[O-])cc3)o2)s/c1=C\C(=O)C(C)(C)C`?
DTT redox prof: 2; KCC2 mod: inactive; Dynein transport: -4.9; Autophagy HCS: inconclusive; Dynein confirm: active

Results for O=C(COC(=O)c1ccc(NS(=O)(=O)c2ccc(F)c(F)c2)cc1)NCC1CCCO1 (stereo unspecified) ?
DTT redox prof: 1; KCC2 mod: -0.58; Dynein transport: -0.38; Autophagy HCS: inactive; ROMK mod: 1

What do the screens show for `O=C1C=CC(=O)N1c1ccc(O)cc1`?
KCC2 mod: -0.9; Dynein transport: -4; Dynein confirm: inactive

How did Cc1ccc(S(=O)(=O)NCc2ccc(C(=O)NCCN(Cc3ccccc3)C(C)C)cc2)cc1 do in these assays?
DTT redox prof: 0; KCC2 mod: 0.19; Dynein transport: 2.6; Autophagy HCS: inactive; ROMK mod: -0.48

Results for COc1ccc(CN2CCN(C(=O)C3CCN(S(=O)(=O)c4cccs4)CC3)CC2)c(OC)c1OC ?
DTT redox prof: 1; KCC2 mod: -0.15; Dynein transport: 0.089; Autophagy HCS: inactive; ROMK mod: -0.16

Results for Cc1ccc(N2C(=O)N(CC(=O)Nc3ccc(C)c(C)c3[N+](=O)[O-])C(=O)C2C)cc1 (stereo unspecified) ?
DTT redox prof: 0; KCC2 mod: -1.3; Dynein transport: -0.69; Autophagy HCS: inactive; ROMK mod: 0.087

Results for O=C(COc1ccccc1)N1CCc2ccccc21 ?
DTT redox prof: 0; KCC2 mod: -0.19; Dynein transport: -0.093; Autophagy HCS: inactive; ROMK mod: -1

How did C/C(=N\NC(=S)Nc1ccccc1C)c1ccc(O)cc1 do in these assays?
DTT redox prof: 0; KCC2 mod: -0.11; Dynein transport: -1; Autophagy HCS: inactive; ROMK mod: -0.0091

How did O=C(NC(=S)Nc1ccc(N2CCCCC2)c(Cl)c1)c1ccc2c(c1)OCCO2 do in these assays?
DTT redox prof: -5; KCC2 mod: -0.89; Dynein transport: 0.9; Autophagy HCS: inactive; ROMK mod: -0.097

What do the screens show for `COc1ccc(NC(=O)c2oc3cc(C)c(C)cc3c2C)c(OC)c1`?
DTT redox prof: 4; KCC2 mod: 0.54; Dynein transport: -4*; Autophagy HCS: inactive; Dynein confirm: inactive

What do the screens show for `O=S(=O)(c1ccccc1)c1cnc(-c2ccccc2)nc1N1CCCCC1`?
DTT redox prof: -1; KCC2 mod: -0.31; Dynein transport: 0.42; Autophagy HCS: inactive; ROMK mod: 0.16

Results for O=C(COc1ccc2c(c1)CCC2)NCc1ccc(Cl)cc1 ?
DTT redox prof: 0; KCC2 mod: 0.68; Dynein transport: 0.93; Autophagy HCS: inactive; ROMK mod: -0.15

What do the screens show for `O=C1C(Cl)=C(NS(=O)(=O)c2ccc([N+](=O)[O-])cc2)C(=O)c2ccccc21`?
KCC2 mod: -1.3; Dynein transport: -3.9*; Dynein confirm: active

How did N#Cc1cc(-c2ccccc2)nc(Oc2ccc(Cl)cc2)n1 do in these assays?
DTT redox prof: 0; KCC2 mod: 0.15; Dynein transport: -4.3*; Autophagy HCS: inactive; ROMK mod: 0.29; Dynein confirm: active

What do the screens show for `COc1ccc(-c2cc(C(F)(F)F)nc(S(=O)(=O)CCCC(=O)Nc3cccnc3Cl)n2)cc1OC`?
DTT redox prof: -1; Dynein transport: -5.1*; Autophagy HCS: inactive; ROMK mod: -0.43; Dynein confirm: active

Results for CC12CN3CC(C)(CN(C1)C3c1ccc(F)cc1)C2 (stereo unspecified) ?
DTT redox prof: 0; KCC2 mod: 0.56; Dynein transport: 2.6; Autophagy HCS: inactive; ROMK mod: -0.85

What do the screens show for `COC(=O)c1nc(NC(C)=O)n[nH]1`?
DTT redox prof: 0; Dynein transport: -0.49; Autophagy HCS: inactive; ROMK mod: 0.19

How did COC(=O)Cc1[nH]n(-c2ccccc2)c(=O)c1C=Nc1ccc(C)cc1 do in these assays?
KCC2 mod: 1.8; Dynein transport: -0.88

Results for Cc1nnc(NC(=O)c2sc3nc(-c4cccs4)cc(C(F)(F)F)c3c2N)s1 ?
DTT redox prof: -4; KCC2 mod: -0.74; Dynein transport: -6.1; Autophagy HCS: active; Dynein confirm: inactive

Results for COCC(=O)/C=C1\Sc2ccccc2N1C ?
DTT redox prof: 1; KCC2 mod: 0.13; Dynein transport: -1; Autophagy HCS: inactive

How did CCCCn1c(CCC)nc([N+](=O)[O-])c1Sc1ccc(Cl)cn1 do in these assays?
DTT redox prof: 1; KCC2 mod: -0.3; Dynein transport: -3.6*; Autophagy HCS: inactive; ROMK mod: -0.46; Dynein confirm: active

Results for O=C(O)c1cc(N/N=C/C=C/c2ccccc2)ccc1Cl ?
DTT redox prof: 0; KCC2 mod: 0.76; Dynein transport: 2.4; Autophagy HCS: inactive; ROMK mod: 0.79

How did Cc1ccc2nc(Cl)c3cc(C(=O)N(CCN(C)C)Cc4ccco4)sc3c2c1 do in these assays?
DTT redox prof: 0; KCC2 mod: 1; Dynein transport: -3.5*; Autophagy HCS: inactive; ROMK mod: -0.14; Dynein confirm: inactive

Results for CC(=O)NCc1ccc(C(=O)CCl)s1 ?
DTT redox prof: 0; KCC2 mod: 0.53; Dynein transport: -5*; Autophagy HCS: inactive; ROMK mod: -2.8; Dynein confirm: active

Results for O=C1c2ccc(Br)cc2C(=O)N1c1ccc(Cc2ccncc2)cc1 ?
DTT redox prof: 10; Dynein transport: 0.5; Autophagy HCS: inactive; ROMK mod: -0.045

What do the screens show for `O=C(Cc1ccccc1)Nc1cccc(N2C(=O)C=CC2=O)c1`?
DTT redox prof: 0; KCC2 mod: -1.8; Dynein transport: -4.7*; Autophagy HCS: inactive; ROMK mod: -2.8; Dynein confirm: active

How did O=C(Nc1ccccc1)C1=C(c2ccccc2)S(=O)(=O)CCS1(=O)=O do in these assays?
DTT redox prof: 0; KCC2 mod: -0.71; Dynein transport: -4.5*; Autophagy HCS: inactive; Dynein confirm: inactive

What do the screens show for `Cc1cc(NC(=O)CCCS(=O)(=O)c2nc(-c3cccs3)cc(C(F)(F)F)n2)no1`?
DTT redox prof: 0; Dynein transport: -4.8*; Autophagy HCS: inactive; ROMK mod: -1.1; Dynein confirm: inconclusive

What do the screens show for `COC(=O)c1cc(=O)n(CCc2ccccc2F)c(=Nc2ccc(F)c(Cl)c2)s1`?
DTT redox prof: -1; KCC2 mod: 0.63; Dynein transport: -4*; Autophagy HCS: inactive; Dynein confirm: active
